# Key:
# [1] = Half life in dog at 1 mg/kg, iv; type: ADME, organism-based, Canis lupus familiaris; parameters: dose 1 mg/kg, route intravenous; settings: in vivo
# Method in brief: (§1)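 Single-dose PK in rats, dogs and cynomolgus monkeys. The compound was given iv at 1 mg/kg in EtOH:PEG400:water (10:40:50) at 1 mL/kg. […] Values are mean ± SD, n = 3.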
# [2] = Plasma clearance in cynomolgus monkey at 1 mg/kg, iv; type: ADME, organism-based, Macaca fascicularis; parameters: dose 1 mg/kg, route intravenous
# Method in brief: (§2)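 Single dose to rats, dogs and cynomolgus monkeys. IV at 1 mg/kg in EtOH:PEG400:water (10:40:50), 1 mL/kg. Oral at 10 mg/kg as crystalline HCl salt suspension in 0.5% CMC, 0.2% Tween80, 5 mL/kg. Plasma sampled over 0–24 h. Values are mean ± SD, n = 3.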
# [3] = AUC (0 to 24 hrs) in cynomolgus monkey at 1 mg/kg, iv; type: ADME, organism-based, Macaca fascicularis; parameters: time < 24 hr, dose 1 mg/kg, route intravenous; settings: plasma; method in brief: as §1
# [4] = Oral bioavailability in cynomolgus monkey at 10 mg/kg; type: ADME, organism-based, Macaca fascicularis; settings: in vivo; method in brief: as §2
# [5] = Half life in dog at 10 mg/kg, po; type: ADME, organism-based, Canis lupus familiaris; parameters: dose 10 mg/kg, route oral; settings: in vivo
# Method in brief: (§3)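 Single oral dose of 10 mg/kg given to rats, dogs or cynomolgus monkeys. The crystalline HCl salt was suspended in 0.5% CMC with 0.2% Tween80 and dosed at 5 mL/kg. […] Parameters are reported as mean ± SD, n = 3.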
# [6] = Half life in cynomolgus monkey at 1 mg/kg, iv; type: ADME, organism-based, Macaca fascicularis; parameters: dose 1 mg/kg, route intravenous; settings: in vivo; method in brief: as §1
# [7] = Half life in cynomolgus monkey at 10 mg/kg, po; type: ADME, organism-based, Macaca fascicularis; parameters: dose 10 mg/kg, route oral; settings: in vivo; method in brief: as §3
# [8] = Tmax in rat at 10 mg/kg, po; type: ADME, organism-based; parameters: dose 10 mg/kg, route oral; settings: in vivo; method in brief: as §2
# [9] = Thermodynamic solubility of the compound; type: physicochemical; settings: read-out: Therm_solubility
# Method in brief: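 Thermodynamic solubility measured on the crystalline HCl salt.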
# [10] = Oral bioavailability in rat at 10 mg/kg; type: ADME, organism-based; settings: in vivo; method in brief: as §2
# [11] = Volume of distribution at steady state in dog at 1 mg/kg, iv; type: ADME, organism-based, Canis lupus familiaris; parameters: dose 1 mg/kg, route intravenous; settings: in vivo, read-out: Vdss; method in brief: as §2
# [12] = Half life in rat at 1 mg/kg, iv; type: ADME, organism-based; parameters: dose 1 mg/kg, route intravenous; settings: in vivo; method in brief: as §1
# [13] = AUC (0 to 24 hrs) in dog at 10 mg/kg, po; type: ADME, organism-based, Canis lupus familiaris; parameters: time < 24 hr, dose 10 mg/kg, route oral; settings: plasma
# [14] = AUC (0 to 24 hrs) in rat at 10 mg/kg, po; type: ADME, organism-based; parameters: time < 24 hr, dose 10 mg/kg, route oral; settings: plasma
# [15] = Half life in rat at 10 mg/kg, po; type: ADME, organism-based; parameters: dose 10 mg/kg, route oral; settings: in vivo; method in brief: as §3
# [16] = Cmax in dog at 10 mg/kg, po; type: ADME, organism-based, Canis lupus familiaris; parameters: dose 10 mg/kg, route oral; settings: in vivo; method in brief: as §3
# [17] = Plasma clearance in rat at 1 mg/kg, iv; type: ADME, organism-based; parameters: dose 1 mg/kg, route intravenous; method in brief: as §2
# [18] = Tmax in dog at 10 mg/kg, po; type: ADME, organism-based, Canis lupus familiaris; parameters: dose 10 mg/kg, route oral; settings: in vivo; method in brief: as §2
# [19] = Plasma clearance in dog at 1 mg/kg, iv; type: ADME, organism-based, Canis lupus familiaris; parameters: dose 1 mg/kg, route intravenous; method in brief: as §2
# [20] = Cmax in rat at 10 mg/kg, po; type: ADME, organism-based; parameters: dose 10 mg/kg, route oral; settings: in vivo; method in brief: as §3
# [21] = AUC (0 to 24 hrs) in rat at 1 mg/kg, iv; type: ADME, organism-based; parameters: time < 24 hr, dose 1 mg/kg, route intravenous; settings: plasma; method in brief: as §1
# [22] = Tmax in cynomolgus monkey at 10 mg/kg, po; type: ADME, organism-based, Macaca fascicularis; parameters: dose 10 mg/kg, route oral; settings: in vivo; method in brief: as §2
# [23] = AUC (0 to 24 hrs) in dog at 1 mg/kg, iv; type: ADME, organism-based, Canis lupus familiaris; parameters: time < 24 hr, dose 1 mg/kg, route intravenous; settings: plasma; method in brief: as §1
# [24] = Cmax in cynomolgus monkey at 10 mg/kg, po; type: ADME, organism-based, Macaca fascicularis; parameters: dose 10 mg/kg, route oral; settings: in vivo; method in brief: as §3
# [25] = Volume of distribution at steady state in cynomolgus monkey at 1 mg/kg, iv; type: ADME, organism-based, Macaca fascicularis; parameters: dose 1 mg/kg, route intravenous; settings: in vivo, read-out: Vdss; method in brief: as §2
# [26] = Volume of distribution at steady state in rat at 1 mg/kg, iv; type: ADME, organism-based; parameters: dose 1 mg/kg, route intravenous; settings: in vivo, read-out: Vdss; method in brief: as §2
# [27] = Oral bioavailability in dog at 10 mg/kg; type: ADME, organism-based, Canis lupus familiaris; settings: in vivo; method in brief: as §2
# [28] = AUC (0 to 24 hrs) in cynomolgus monkey at 10 mg/kg, po; type: ADME, organism-based, Macaca fascicularis; parameters: time < 24 hr, dose 10 mg/kg, route oral; settings: plasma
compound,measurement,setting,value
CC1CCN([C@H](c2ccc(F)cc2)c2ccc([C@@H](C)C(=O)O)cc2-c2ccc(C(F)(F)F)cc2)CC1.Cl,half-life,[1],1.3 h
same,clearance,[2],3.7 mL/min/kg
same,AUC(0-t) at 24 h,[3],4700 ng·h/mL
same,bioavailability,[4],106%
same,half-life,[5],2.3 h
same,half-life,[6],11.2 h
same,half-life,[7],25 h
same,Tmax,[8],1.7 h
same,solubility thermodynamic,[9],20 µg/mL
same,bioavailability,[10],47%
same,Vd,[11],0.9 L/kg
same,half-life,[12],7.2 h
same,AUC(0-t) at 24 h,[13],5200 ng·h/mL
same,AUC(0-t) at 24 h,[14],49700 ng·h/mL
same,half-life,[15],6.6 h
same,Cmax,[16],1400 ng/mL
same,clearance,[17],1.5 mL/min/kg
same,Tmax,[18],1.3 h
same,clearance,[19],14 mL/min/kg
same,Cmax,[20],6000 ng/mL
same,AUC(0-t) at 24 h,[21],10400 ng·h/mL
same,Tmax,[22],2 h
same,AUC(0-t) at 24 h,[23],1200 ng·h/mL
same,Cmax,[24],5900 ng/mL
same,Vd,[25],1.7 L/kg
same,Vd,[26],0.8 L/kg
same,bioavailability,[27],44%
same,AUC(0-t) at 24 h,[28],48000 ng·h/mL

# Source: ChEMBL document CHEMBL2146445, “Discovery of BIIB042, a Potent, Selective, and Orally Bioavailable γ-Secretase Modulator” (ACS Med Chem Lett, 2011)
